In publication PMC5760963 (Journal of Pharmaceutical Analysis, 2012):

How the values were obtained:
[1] = format: in vivo; details: human, plasma, po, 75 mg, 75 mg oral, fed, healthy Indian subjects, mean ±SD; for AUC(0-t): AUC 0–48, reference formulation (TAMIFLU); for AUC(0-inf): reference formulation (TAMIFLU); for half-life: t1/2, reference formulation (TAMIFLU)
Procedure, shortened: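 Healthy Indian volunteers (n=42), fed, single oral 75 mg capsule of test compound, test and reference formulations over two periods. Blood taken 0–48 h into K3EDTA tubes on ice (<10 °C). Plasma mixed 95:5 v/v with dichlorvos stock (4 mg/mL) and stored at −20 °C, then below −70 °C. Parent and carboxylate metabolite measured by validated LC–MS/MS. Calibration ranges were 0.5–200 and 2.0–800 ng/mL.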

[2] = cited from earlier work
[3] = Stability of analytes in spiked human plasma and wet extract; format: physicochemical; details: for Mean stability sample ±SD: n=6
Procedure, shortened: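 Human blank plasma spiked at LQC (OST/OSTC 1.5/6.0 ng/mL) and HQC (160/640 ng/mL), with dichlorvos as esterase inhibitor. Bench top (room temperature), autosampler (wet extract), freeze-thaw and long term (−20 °C, −70 °C) stability were tested, six replicates per level. Samples were thawed in an ice bath below 10 °C and extracted. Stability was read as analyte/IS area ratio by LC–MS/MS against freshly prepared comparison standards.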

[4] = cited from earlier work; for renal excretion (share of dose): 100 mg dose, as OSTC or as unchanged drug
[5] = hydrolysis controlled; cited from earlier work
[6] = Bench top stability (ambient temperature), 12 h, HQC (160/640 ng/mL OST/OSTC)
[7] = Bench top stability (ambient temperature), 12 h, HQC, vs comparison samples
[8] = Bench top stability (ambient temperature), 12 h, LQC (1.5/6.0 ng/mL OST/OSTC)
[9] = Bench top stability (ambient temperature), 12 h, LQC, vs comparison samples
[10] = Freeze & thaw stability in plasma, 5 cycles, −20 °C, HQC
[11] = Freeze & thaw stability in plasma, 5 cycles, −20 °C, LQC
[12] = Freeze & thaw stability in plasma, 5 cycles, −70 °C, HQC
[13] = Freeze & thaw stability in plasma, 5 cycles, −70 °C, LQC
[14] = Long term stability in plasma: 61 days, −20 °C, HQC
[15] = Long term stability in plasma: 61 days, −20 °C, LQC
[16] = Long term stability in plasma: 61 days, −70 °C, HQC
[17] = Long term stability in plasma: 61 days, −70 °C, LQC
[18] = Wet extract stability (5 °C), 25 h, HQC
[19] = Wet extract stability (5 °C), 25 h, LQC
[20] = Wet extract stability (25 °C), 10 h, HQC
[21] = Wet extract stability (25 °C), 10 h, LQC
[22] = following oral administration of OST in healthy volunteers

Row | SMILES | AUC(0-t) [1] [ng·h/mL] | AUC(0-inf) [1] [ng·h/mL] | half-life [1] [h] | Mean stability sample ±SD [3, 6] [ng/mL] | Change (%) [3, 7] [%] | Mean stability sample ±SD [3, 8] [ng/mL] | Change (%) [3, 9] [%] | Change (%) [3, 10] [%] | Mean stability sample ±SD [3, 10] [ng/mL] | Change (%) [3, 11] [%] | Mean stability sample ±SD [3, 11] [ng/mL] | Change (%) [3, 12] [%] | Mean stability sample ±SD [3, 12] [ng/mL] | Change (%) [3, 13] [%] | Mean stability sample ±SD [3, 13] [ng/mL] | Change (%) [3, 14] [%] | Mean stability sample ±SD [3, 14] [ng/mL] | Change (%) [3, 15] [%] | Mean stability sample ±SD [3, 15] [ng/mL] | Change (%) [3, 16] [%] | other results
1 | CCC(CC)O[C@@H]1C=C(C(=O)O)C[C@H](N)[C@H]1NC(C)=O [Oseltamivir carboxylate, oseltamivir carboxylate] | 3900 ± 721 | 3990 ± 729 | 7.5 ± 0.96 | 653.1 ± 23.7 | 1.40 | 5.841 ± 0.495 | 1.40 | −1.57 | 626.2 ± 22.7 | −2.79 | 5.583 ± 0.553 | −1.57 | 626.0 ± 25.6 | 0.35 | 5.762 ± 0.394 | −0.85 | 698.4 ± 16.6 | 2.72 | 6.791 ± 0.273 | 0.43 | protein bound [2]: about 43%; Mean stability sample ±SD [3, 16]: 707.4 ± 19.0 ng/mL; Change (%) [3, 17]: −1.82%; Mean stability sample ±SD [3, 17]: 6.492 ± 0.328 ng/mL; Change (%) [3, 18]: 0.47%; Mean stability sample ±SD [3, 18]: 647.2 ± 18.2 ng/mL; Change (%) [3, 19]: 4.55%; Mean stability sample ±SD [3, 19]: 5.983 ± 0.556 ng/mL; Change (%) [3, 20]: −0.31%; Mean stability sample ±SD [3, 20]: 642.4 ± 13.4 ng/mL; Change (%) [3, 21]: 5.77%; Mean stability sample ±SD [3, 21]: 6.050 ± 0.393 ng/mL; renal excretion (share of dose) [4]: 63%; time to maximum plasma levels (Cmax) [4, 22]: ≤ 5 h; time until detectable in plasma [4, 22]: about 30 min
2 | CCOC(=O)C1=C[C@@H](OC(CC)CC)[C@H](NC(C)=O)[C@@H](N)C1 [Oseltamivir, oseltamivir] | 153 ± 35 | 163 ± 37 | 4.97 ± 3.27 | 167.0 ± 9.5 | 0.60 | 1.430 ± 0.043 | 2.14 | −3.05 | 159.3 ± 9.1 | −4.23 | 1.364 ± 0.075 | −2.44 | 160.2 ± 5.4 | 1.41 | 1.442 ± 0.070 | 1.18 | 172.3 ± 3.9 | −3.61 | 1.635 ± 0.096 | 0.59 | Mean stability sample ±SD [3, 16]: 171.1 ± 3.7 ng/mL; Change (%) [3, 17]: −1.81%; Mean stability sample ±SD [3, 17]: 1.632 ± 0.035 ng/mL; Change (%) [3, 18]: 1.81%; Mean stability sample ±SD [3, 18]: 169.2 ± 7.4 ng/mL; Change (%) [3, 19]: 5.71%; Mean stability sample ±SD [3, 19]: 1.481 ± 0.086 ng/mL; Change (%) [3, 20]: 3.61%; Mean stability sample ±SD [3, 20]: 172.1 ± 10.4 ng/mL; Change (%) [3, 21]: 4.29%; Mean stability sample ±SD [3, 21]: 1.460 ± 0.077 ng/mL; stability of OST concentration in samples kept on ice [5]: up to 1 h; renal excretion (share of dose) [4]: 3%
